Among the data in ChEMBL document CHEMBL3632470, “Antimalarial and Antiproliferative Cassane Diterpenes of Caesalpinia sappan” (J Nat Prod, 2015) are IC50 values, retold here.

Broadly, the IC50 is the concentration needed to halve the response being measured. Read a high IC50 as weaker potency in that assay.

For the first test, the system named is Plasmodium falciparum. Put plainly: Antimalarial activity against chloroquine-resistant Plasmodium falciparum K1 by microculture radioisotope technique. It is filed as functional, organism-based.
Conditions: not given
In short, it runs like this: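 Microculture radioisotope technique on P. falciparum K1 (multidrug-resistant strain), parasites kept in continuous culture. Three replications per experiment. IC50 reported as mean ± SD of triplicate experiments.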
`CCO[C@@]12C[C@H]3[C@@H](CC[C@H]4C5(C(=O)OC)CCCC34[C@H](O)OC5)[C@@H](C)C1=CC(=O)O2` (stereo not given in full) came in with a half-maximal inhibitory concentration (IC50) of 7.4 µM. On the same count and under the same terms, as for `CCO[C@@H]1OC(OC)C2(C(=O)OC)CCCC13[C@H]1C[C@@]4(OCC)OC(=O)C=C4[C@H](C)[C@@H]1CC[C@@H]23` (stereo not given in full), the figure is 34.8 µM; as for `CCO[C@H]1OC(OC)C23CCCC1(C(=O)OC)[C@@H]2CC[C@H]1[C@@H](C)C2=CC(=O)O[C@]2(OCC)C[C@@H]13` (stereo not given in full), 32.1 µM; as for `CCO[C@@]12C[C@H]3[C@@H](CC[C@H]4C5(C(=O)OC)CCCC34C(OC)O[C@@H]5OC)[C@@H](C)C1=CC(=O)O2` (stereo not given in full), 28.4 µM. The same measure, in the same setting: as for `CCO[C@@]12C[C@H]3[C@@H](CC[C@H]4C5(C(=O)OC)CCCC34C(OC)OC5)[C@@H](C)C1=CC(=O)O2` (stereo not given in full), the figure is 15.7 µM; as for `CCOC1OCC2(C(=O)OC)CCCC13[C@H]1C[C@@]4(OC)OC(=O)C=C4[C@H](C)[C@@H]1CC[C@@H]23` (stereo not given in full), 19.2 µM. As to `COC(=O)C12CCCC3([C@H](O)OC1)[C@H]1C[C@@]4(O)OC(=O)C=C4[C@H](C)[C@@H]1CC[C@@H]23` (stereo not given in full), the IC50 stood at 0.78 µM. The same measure, in the same setting: in the case of `COC(=O)C12CCCC3(C(OC)OC1O)[C@H]1C[C@@]4(O)OC(=O)C=C4[C@H](C)[C@@H]1CC[C@@H]23` (stereo not given in full) it was 0.52 µM.

Take `COC(=O)[C@]1(C)CCC[C@@]2(CO)C1CC[C@H]1[C@@H](C)C3=CC(=O)O[C@]3(O)C[C@@H]12` (stereo not given in full): half-maximal inhibition (IC50) was put at 2.5 µM. With `CCO[C@@]12C[C@H]3[C@@H](CCC4[C@](C)(C(=O)OC)CCC[C@@]43C=O)[C@@H](C)C1=CC(=O)O2` (stereo not given in full), half-maximal inhibition (IC50) required 29.7 µM.

On to `CCO[C@@]12C[C@H]3[C@@H](CCC4[C@](C)(C(=O)OC)CCC[C@@]43C(=O)O)[C@@H](C)C1=CC(=O)O2` (stereo not given in full), for which the IC50 stood at 41.2 µM.

`CCO[C@@]12C[C@H]3[C@@H](CCC4C(C(=O)OC)(C(=O)OC)CCC[C@@]43C=O)[C@@H](C)C1=CC(=O)O2` (stereo not given in full) displayed an IC50 of 38.9 µM.

A further test deals with KB. Kind of test: Cytotoxicity against human KB cells after 48 hrs by MTT assay. Format: functional, cell-based.
Conditions: not given
Put shortly:
(§1)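 Cells grown in DMEM with 10% FBS, seeded at 6 × 10^4 cells/mL per well. Compounds in DMSO added at five concentrations, each in triplicate. Incubated 48 h at 37 °C in 5% CO2, then MTT (4 mg/mL) for another 4 h. Cells lysed in DMSO, absorbance read at 570 nm. At least three independent experiments.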
For the compound `CCO[C@@]12C[C@H]3[C@@H](CCC4[C@](C)(C(=O)OC)CCC[C@@]43C=O)[C@@H](C)C1=CC(=O)O2` (stereo not given in full), the IC50 is 7.4 µM. That is a single-digit micromolar value. `COc1cccc2c1C(=O)c1c(O)c3c(c(O)c1C2=O)C[C@@](O)(C(=O)CO)C[C@@H]3O[C@H]1C[C@H](N)[C@H](O)[C@H](C)O1` [DOXORUBICIN] returned an IC50 of 1.4 µM. Against the preceding compound, the IC50 is about 5.3-fold lower.

The test system of another test is HT-29. Put plainly: Cytotoxicity against human HT-29 cells after 48 hrs by MTT assay. It is filed as functional, cell-based. The following applies: HT-29, 48 h. Put shortly:
as §1
As to `COc1cccc2c1C(=O)c1c(O)c3c(c(O)c1C2=O)C[C@@](O)(C(=O)CO)C[C@@H]3O[C@H]1C[C@H](N)[C@H](O)[C@H](C)O1` [DOXORUBICIN], half-maximal inhibition (IC50) was put at 0.68 µM.
